{
  "source": "paper PMC5484360",
  "about": "(Journal of Applied Toxicology, 2017)",
  "key": {"[1]": {"type": "in vitro ADME, human", "details": "Protocol 2B; for Jss (steady state flux through the SC) / kp (permeation coefficient) / Mass balance / tlag (lag time): human SC; for Mass balance: 22 h; for tlag (lag time): from non-linear regression of cumulative amount penetrated vs. time", "method_in_brief": "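Isolated SC on 0.22 μm SuPor membrane, thickness by digital micrometer; flow-through cells at 32°C, stirred, receptor DPBS+ at 25 μl/min, equilibrated ≥30 min before dosing; 22 h occluded incubation; donor sampled pre/post; SC dissolved in 1M NaOH, radioactivity counted with washes for mass balance. Jss from earliest linear slope, membrane-corrected; kp = Jss/C; KSC/v·HSC and DSC/HSC² by non-linear Fick's-second-law fit of cumulative absorbed vs time.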"}, "[2]": {"type": "in vitro ADME, human"}, "[3]": {"type": "in vitro ADME", "details": "Protocol 1, pig skin, 30 min exposure, infinite dose, mean (%CV)", "method_in_brief": "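Pig skin was shaved, trimmed to 2–3 mm and defatted, then mounted as 32 mm discs in Franz cells over 9 g l–1 NaCl and equilibrated 1 h at 32°C with stirring. Infinite dose (350 μl cm–2), 30 min exposure, excess removed, then 15 weighed tape strips over 18 mm, extracted with methanol. HSC came from TEWL; depth profiles were fitted to Fick's 2nd-law solution for KSC/v and DSC/HSC².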"}, "[4]": {"details": "human skin, Equation (10) non-linear regression, mean (%CV)"}, "[5]": {"details": "Protocol 1, human skin, 30 min exposure, infinite dose, mean (%CV)"}},
  "note": "Like-named read-outs stand apart in the source and are kept apart here.",
  "data": [
    {"smiles": "CCOc1ccc2ccc(=O)oc2c1", "note": "[7‐Ethoxycoumarin]", "values": [
      {"measurement": "Jss (steady state flux through the SC)", "setting": "[1]", "value": 225, "unit": "ng/cm^2"},
      {"measurement": "kp (permeation coefficient)", "setting": "[1]", "value": "0.095 ± 0.188", "unit": "×10⁻⁶ cm/s"},
      {"measurement": "Mass balance", "setting": "[1]", "value": "97.3 ± 1.4", "unit": "%"},
      {"measurement": "tlag (lag time)", "setting": "[1]", "value": "0.001 ± 0.004", "unit": "h"},
      {"measurement": "DSC/HSC ^2", "setting": "[1]; [4]", "value": "0.078 (26%) h^‐1"},
      {"measurement": "KSC/v", "setting": "[1]; [4]", "value": "0.019 (34%)"},
      {"measurement": "DSC/HSC ^2", "setting": "[2]; [5]", "value": "0.030 (55%) h^‐1"},
      {"measurement": "KSC/v", "setting": "[2]; [5]", "value": "39.5 (19%)"},
      {"measurement": "KSC/v", "setting": "[2]; Protocol 1, human skin, 30 min exposure, infinite dose, mean (%CV), listed as 7‐EC", "value": 39.5},
      {"measurement": "KSC/v", "setting": "[2]; Protocol 1, single human donor in duplicate, 30 min exposure", "value": "34.5 ± 6.4"},
      {"measurement": "KSC/v", "setting": "[2]; Protocol 1, single human donor in duplicate, 90 min exposure", "value": "46.0 ± 1.4"},
      {"measurement": "DSC/HSC ^2", "setting": "[3]", "value": "0.10 (44%) h^‐1"},
      {"measurement": "KSC/v", "setting": "[3]", "value": "89.5 (4.6%)"},
      {"measurement": "KSC/v", "setting": "[3]; listed as 7‐EC", "value": 89.5}
    ]},
    {"smiles": "Cn1c(=O)c2c(ncn2C)n(C)c1=O", "note": "[Caffeine]", "values": [
      {"measurement": "Jss (steady state flux through the SC)", "setting": "[1]", "value": 1261429, "unit": "ng/cm^2"},
      {"measurement": "kp (permeation coefficient)", "setting": "[1]", "value": "0.154 ± 0.111", "unit": "×10⁻⁶ cm/s"},
      {"measurement": "Mass balance", "setting": "[1]", "value": "99.7 ± 1.3", "unit": "%"},
      {"measurement": "tlag (lag time)", "setting": "[1]", "value": "1.82 ± 1.02", "unit": "h"},
      {"measurement": "KSC/v", "setting": "[1]; [4]", "value": "2.63 (70%)"},
      {"measurement": "KSC/v", "setting": "[2]; [5]", "value": "2.68 (20%)"},
      {"measurement": "KSC/v", "setting": "[2]; Protocol 1, human skin, 30 min exposure, infinite dose, mean (%CV), listed as caffeine", "value": 2.68},
      {"measurement": "KSC/v", "setting": "[3]", "value": "1.27 (31%)"},
      {"measurement": "KSC/v", "setting": "[3]; listed as caffeine", "value": 1.27}
    ]},
    {"smiles": "Oc1cccc(O)c1", "note": "[Resorcinol]", "values": [
      {"measurement": "Jss (steady state flux through the SC)", "setting": "[1]", "value": 2699031, "unit": "ng/cm^2"},
      {"measurement": "kp (permeation coefficient)", "setting": "[1]", "value": "0.233 ± 0.133", "unit": "×10⁻⁶ cm/s"},
      {"measurement": "Mass balance", "setting": "[1]", "value": "99.2 ± 2.5", "unit": "%"},
      {"measurement": "tlag (lag time)", "setting": "[1]", "value": "2.13 ± 0.16", "unit": "h"}
    ]}
  ]
}
